Laboratory results published in paper PMC6144584 (SAGE Open Medicine, 2018).

Test system: PBMC from prostate cancer patients
Assay: Ex vivo IFN-γ ELISPOT assay for immunogenicity
Type: cell-based, human
Conditions: positive control 10 µg/ml, 40 h
Outline: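 Ficoll-isolated patient PBMC, 3×10^5/well in triplicate, on anti-IFN-γ-coated plates (5 μg/ml; blocked with RPMI 1640 + 5% pooled human serum, 1 h, 37°C). Phytohemagglutinin 10 µg/ml; no-peptide medium control; IL-2 20 units/ml in all wells; 40 h, 37°C. Detection: biotin anti-IFN-γ 1 µg/ml final (2 h), avidin-biotin-HRP (1 h), […]. Spots counted automatically; mean SFU/well computed; positive if ≥2× no-peptide wells.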

phytohemagglutinin
Positivity index (Patient 2): 57.3 | Positivity index (Patient 5): 197.0 | Positivity index (Patient 6): 154.5 | Positivity index (Patient 7): 131.4 | Positivity index (Patient 9): 186.0 | Positivity index (Patient 10): 253.3
